PRMT1 inh: PRMT1 methyltransferase inhibitors, primary screen, biochemical, fluorescence polarization | Protein arginine N-methyltransferase 1 (Homo sapiens), Q99873 | recombinant PRMT1, activity-based probe fluorescence polarization | inhibition, % at 2.79 µM | 370,000 compounds, 1.3% hits;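 active means inhibition above about 21% made by adding two undisclosed values, limit read from the data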
HTRA1 inh: HTRA1 serine protease inhibitors, primary screen, biochemical, fluorescence polarization, HTS; recombinant HTRA1, FP-rhodamine activity-based probe; inhibition, % at 5.96 µM; Q92743; AID 504803, 2011; 340,000 compounds, 0.5% hits; in the data active means inhibition above about 36%
SIAE primary: human SIAE inhibitors, primary screen, biochemical, fluorescence polarization, FP-Rh probe, 1536-well HTS; Sialate O-acetylesterase (Homo sapiens), Q9HAT2; SIAE FP-Rh probe binding; inhibition, % at 9.66 µM; 370,000 compounds, 0.69% hits; AID 1053197, 2014;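 active means inhibition above a cutoff: mean of compounds within the control limits plus 3 SD of those, cut at about 17% in these data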
TCR CD3 inh: inhibitors of human TCR-CD3 interaction, primary screen, biochemical, fluorescence, TAMRA-labeled TCR probe | 360,000 compounds, 0.37% hits | T-cell receptor (TCR) | AID 651800, 2012 | inhibition, % at 9.4 µM; in the data active means inhibition above about 19%;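 further: recombinant mutant TCR 2C K166C tagged with TAMRA read by polarization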
mABHD4 FP: ABHD4 inhibitors, primary screen, biochemical, fluorescence polarization, mouse; purified mABHD4, FP-Rh probe fluorescence polarization; inhibition, % at 8.92 µM; AID 720543, 2013; 370,000 compounds, 0.54% hits;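 active means inhibition exceeding the mean over every tested compound plus 3 SD, cut at about 30% in these data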
Target sequence (Q8VD66 whole entry, looked up): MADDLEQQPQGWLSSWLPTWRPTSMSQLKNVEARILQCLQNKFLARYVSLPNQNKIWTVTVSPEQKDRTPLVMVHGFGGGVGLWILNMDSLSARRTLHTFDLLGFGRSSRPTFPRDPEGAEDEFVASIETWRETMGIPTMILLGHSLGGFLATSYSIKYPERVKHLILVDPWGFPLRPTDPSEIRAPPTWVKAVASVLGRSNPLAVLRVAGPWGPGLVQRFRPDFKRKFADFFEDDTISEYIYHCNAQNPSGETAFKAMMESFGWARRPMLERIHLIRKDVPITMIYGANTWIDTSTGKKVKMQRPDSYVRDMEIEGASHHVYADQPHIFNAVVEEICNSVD
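System: mouse ABHD4 enzyme, wild type / Medium: HEPES pH 7.0, NaCl, Pluronic buffer / Reagent: FP-Rh activity-based fluorescent probe / Control set: S159A mutant high control, sample median low control / Detection: fluorescence polarization with parallel and perpendicular emission, 525/598 nm / Schedule: 45 min + 60 min at 25 °C / Compound dosing: 8.92 µM, single dose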
Of the large screens only hits and unclear results are named; the others gave an inactive call; ! = not active in a repeat. This is a sample that favours compounds with a hit; in the whole collection about 2.6% have one here.

COCCNc1nc(NCCNC(C)=O)c2sc(-c3ccccc3)cc2n1	none (no result: HTRA1 inh)
COc1cccc(/C=C2/SC(=S)N(CC(=O)NNC(=O)c3ccccc3OC)C2=O)c1	none
CC(=O)N1N=C(c2cccs2)CC1c1ccco1 (stereo not given)	none
O=C(CSc1nc2ccccc2[nH]1)NN=Cc1c(F)cccc1Cl	none (no result: HTRA1 inh, TCR CD3 inh)
O=C(NC(=S)Nc1ccc2[nH]c(=O)[nH]c2c1)c1ccccc1F	none
COc1ccccc1-n1c(=S)[nH]c2c(sc(=S)n2-c2ccccc2C)c1=O	PRMT1 inh 87
CC(C)(C)N(Cc1cn(Cc2ccccc2)nn1)S(=O)(=O)c1ccc(N2CCCCC2)cc1Br	none (no result: HTRA1 inh, TCR CD3 inh)
COC(=O)[C@@H](Cc1ccccc1)NC(=O)[C@H]1O[C@@H](n2cnc3c(N)ncnc32)[C@H](O)[C@@H]1O	none (no result: HTRA1 inh)
O=C1CC(Nc2ccc(N3CCOCC3)cc2)C(=O)N1c1ccccc1 (stereo not given)	none (no result: PRMT1 inh, SIAE primary, TCR CD3 inh, mABHD4 FP)
O=C(CCN1C(=O)/C(=C\c2ccccc2F)SC1=S)N1CCOCC1	none
Cc1ccc(-c2nc3ccccc3nc2NN)cc1	PRMT1 inh 22.4
CCN(Cc1cccs1)c1ncnc2ccc(-c3ccc4c(c3)OCO4)cc12	none (no result: HTRA1 inh, TCR CD3 inh)
c1ccc2c(c1)-c1ccccc1C2N1CCOCC1	PRMT1 inh 24
CCOC(=O)[C@]12CCCCC/C=C\1N(CCc1ccc(Cl)cc1)C(=O)[C@H]2CC(=O)N1CCC(c2ccccc2)CC1	none (no result: HTRA1 inh, TCR CD3 inh)
O=C(CC(Nc1ccccc1Cl)C(=O)OCC(=O)c1cccs1)c1ccccc1 (stereo not given)	PRMT1 inh 21.2
O=C(CNC(=O)c1ccccc1)NCCc1ccc(O)c(O)c1	PRMT1 inh 25
CCN(CC)C(=O)CC[C@H]1CC[C@]2(CCCN(C(=O)C3CCCC3)C2)O1	none (no result: HTRA1 inh, TCR CD3 inh)
CC(=O)Oc1ccc2c(c1)Oc1cc(OC(C)=O)ccc1C21OC(=O)c2ccccc21	HTRA1 inh 124 (no result: PRMT1 inh, SIAE primary, TCR CD3 inh, mABHD4 FP)
O=C(OCc1cn(Cc2cc(F)ccc2F)nn1)N1CCOCC1	none (no result: HTRA1 inh, TCR CD3 inh)
CS(=O)(=O)Nc1ccc(C(=O)NCCc2ccccc2)cc1	SIAE primary 19
Nc1ccc(O)c(-c2nc3ccccc3s2)c1	none
Cc1nnc(NS(=O)(=O)c2ccc(N)cc2)s1	none
O=C(O)CCC(=O)Nc1sc2c(c1C(=O)Nc1cccc3ccccc13)CCCCC2	PRMT1 inh 24
O=C(Nc1cccc(C(F)(F)F)c1)Oc1ccc(Cl)c2cccnc12	HTRA1 inh 45.8
Cc1ccc2nc3sc(C(=O)N4CCN(C)CC4)cc3cc2c1	none (no result: HTRA1 inh, TCR CD3 inh)
CC(=O)OCC1=C(C(=O)O)N2C(=O)C(NC(=O)c3ccc(F)cc3)C2SC1 (stereo not given)	PRMT1 inh 23.6
CCOc1cc(C(=O)N2CCN=C2SC)cc(OCC)c1OCC	PRMT1 inh 24
Cc1ccc(-c2nc3ncccn3c2NC(=O)c2cccc(C)c2)cc1	none (no result: HTRA1 inh, TCR CD3 inh)
Cc1onc(-c2ccccc2Cl)c1C(=O)NCCn1c(C)cc2ccccc21	HTRA1 inh 48 (no result: PRMT1 inh, SIAE primary, TCR CD3 inh, mABHD4 FP)
NC(=S)c1ccc[n+]([O-])c1	PRMT1 inh 59
O=C(COC(=O)CNC(=O)c1ccccc1)NCCc1ccccc1	none
CC(C)(C)N1C(=O)Cc2c1nc(N)c1c(N)nc(N3CCCCC3CO)c(C#N)c21 (stereo not given)	HTRA1 inh 56 (no result: PRMT1 inh, SIAE primary, TCR CD3 inh, mABHD4 FP)
CCOC(=O)NC1(Nc2cccc(Cl)c2)Oc2ccccc2O1	mABHD4 FP 32
CCn1c(Cc2cccs2)nnc1SCC(=O)Nc1ccc(Cl)cc1C	none (no result: HTRA1 inh, TCR CD3 inh)
CCCNc1cc(=S)nc(N)[nH]1	PRMT1 inh 22
COc1ccc(OC)c(NC(=O)CNC(=O)Cn2cnc3sc(C)cc3c2=O)c1	none
CCOc1ccccc1NC(=O)C1C2C=CC(O2)C1C(=O)O (stereo not given)	PRMT1 inh 23
COc1ccc(CN2C(=O)N3Cc4ccc(C)cc4C3CS2(=O)=O)cc1 (stereo not given)	none (no result: HTRA1 inh, TCR CD3 inh)
Cc1ccc[n+](C2C(c3ccc([N+](=O)[O-])cc3)C(C#N)=C([S-])NC2(O)C2CC2)c1 (stereo not given)	PRMT1 inh 23
O=C(OCc1cn(Cc2c(F)cccc2F)nn1)N1CCCC1	none (no result: HTRA1 inh, TCR CD3 inh)
O=C(CCC(=O)Nc1ccc(Cl)cc1Cl)N/N=C/c1ccc([N+](=O)[O-])o1	PRMT1 inh 24 (no result: HTRA1 inh)
O=C(NNc1nc2cc3c(cc2s1)OCCO3)c1ccccc1	none
CC(C)N(C(=O)Nc1ccc2nsnc2c1)C(C)C	PRMT1 inh 25.3 (no result: HTRA1 inh)
O=S1(=O)N[C@H](Cc2ccccc2)COc2cc(Br)ccc21	none (no result: HTRA1 inh)
O=C(O)c1ccc2c(c1)C(=O)/C(=C/c1ccccc1)C2=O	PRMT1 inh 25, mABHD4 FP 31
Cc1nn(C(C)C(=O)NC2C(=O)N3C(C(=O)O)=C(CSc4nnnn4C)CSC23)cc1Cl (stereo not given)	PRMT1 inh 24
CCn1cc(/C=C/C(=O)Nc2ccn(Cc3c(F)c(F)cc(F)c3F)n2)cn1	PRMT1 inh 22
CC1(C)CC(=O)C2=C(C1)OC(N)=C(C#N)C2c1ccccc1[N+](=O)[O-] (stereo not given)	PRMT1 inh 23.3
CC(=O)N(c1ccc2oc(=O)sc2c1)S(=O)(=O)c1cccc2cccnc12	PRMT1 inh 91.0
CCn1ncc(NC(=S)Nc2ccc(OC)c(OC)c2)c1C(N)=O	PRMT1 inh 22
Oc1csc(Cc2nc(-c3ccc(Br)cc3)cs2)n1	none
Cc1cc(=O)n2[nH]c(-c3ccsc3-n3c(C)ccc3C)cc2n1	none
CC1=C2NC(N)=[N+](Cc3ccc4c(c3)OCO4)CC2NOC1 (stereo not given)	none (no result: HTRA1 inh, TCR CD3 inh)
COC(=O)[C@]12C[C@H](CC(=O)NCc3ccc(C)o3)C(=O)N(CCc3ccc(OC)c(OC)c3)C1=C[C@H](C(C)(C)C)O[C@@H]2C	none (no result: HTRA1 inh, TCR CD3 inh)
C=CCN1[C@@H](C)COc2cc(F)ccc2S1(=O)=O	none (no result: HTRA1 inh, TCR CD3 inh)
CCOC(=O)C1=C(C)c2ccccc2N(C(=O)OC)C1(C)C(=O)OCC (stereo not given)	PRMT1 inh 24
O=C1C(Cl)=C(NS(=O)(=O)c2ccc([N+](=O)[O-])cc2)C(=O)c2ccccc21	mABHD4 FP 30.4
Oc1ccc(C2CNCc3sccc32)cc1O (stereo not given)	PRMT1 inh 46
O=C1C[C@@H](c2ccccc2)N=C2N(CC3CC3)C/C(=C/c3ccccc3)N12	none (no result: HTRA1 inh, TCR CD3 inh)
